Results from ChEMBL document CHEMBL4622873, “Chlorosphaerolactylates A-D: Natural Lactylates of Chlorinated Fatty Acids Isolated from the Cyanobacterium Sphaerospermopsis sp. LEGE 00249” (2020).
Converted amounts (≈) assume the structure as drawn.

Experiments:
Assay type in all cases: functional
Staphylococcus aureus = test: Bactericidal activity against Staphylococcus aureus spa type t1333/S54F9 by CLSI-based broth microdilution method
How it was run: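 S. aureus clinical isolate S54F9, revived on Mueller-Hinton agar at 37 °C from 25% (v/v) glycerol stocks held at -20 °C, then kept at 4 °C. Broth microdilution susceptibility test in 96-well plates, after which the upper wells were subcultured onto solid MSA agar to read the bactericidal endpoint.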

Candida parapsilosis = test: Fungicidal activity against Candida parapsilosis SMI416 by CLSI-based broth microdilution method; conditions: Lodderomyces parapsilosis
How it was run: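 C. parapsilosis SMI416, a clinical isolate from a bloodstream infection, revived on Mueller-Hinton agar at 37 °C from 25% (v/v) glycerol stocks held at -20 °C, then maintained at 4 °C. Media and solutions were made in ultrapure water and autoclaved at 121 °C for 15 min.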

Staphylococcus hominis = test: Antibiofilm activity against coagulase-negative Staphylococcus hominis FI31 incubated for 48 hrs by crystal violet staining-based method
How it was run: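 Strain FI31 is a clinical isolate recovered from an infected prosthesis. Media and solutions were made in ultrapure deionized water and sterilized by autoclaving at 121 °C for 15 min.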

| SMILES | MBC (Staphylococcus aureus) [mM] | MFC (Candida parapsilosis) [mM] | MBIC50 (Staphylococcus hominis) [mM] |
| --- | --- | --- | --- |
| CC(OC(=O)CCCCC(Cl)CCCCCC(Cl)Cl)C(=O)O (configuration not stated) | 2.7 to 6 (≈ 1010 to 2250 µg/mL) | 2.7 to 6 (≈ 1010 to 2250 µg/mL) | 0.5 to 1.1 |
| CCCCCCC(Cl)CCCCC(=O)OC(C)C(=O)O (configuration not stated) | 2.7 to 6 (≈ 828 to 1840 µg/mL) | 2.7 to 6 (≈ 828 to 1840 µg/mL) | 0.5 to 1.1 |
| CC(OC(=O)CCCCCCCCCCCCl)C(=O)O (configuration not stated) | 2.7 to 6 (≈ 828 to 1840 µg/mL) | 2.7 to 6 (≈ 828 to 1840 µg/mL) | 0.5 to 1.1 |
| C[C@H](OC(=O)CCCCC(Cl)CCCCCCCl)C(=O)O (some centres not stated) | 2.7 to 6 (≈ 921 to 2050 µg/mL) | 2.7 to 6 (≈ 921 to 2050 µg/mL) | 0.5 to 1.1 |
